The values that follow come from ChEMBL document CHEMBL3393017, “Flavokawains B and C, melanogenesis inhibitors, isolated from the root of Piper methysticum and synthesis of analogs” (Bioorg Med Chem Lett, 2015).

In general, IC50 refers to the point on the concentration scale where inhibition reaches its midpoint.

Where only a bound is given, the exact number is not on record here.

The target in experiment [1] is T1, Tyrosinase (Agaricus bisporus, UniProt O42713).
T1 sequence (O42713 whole entry): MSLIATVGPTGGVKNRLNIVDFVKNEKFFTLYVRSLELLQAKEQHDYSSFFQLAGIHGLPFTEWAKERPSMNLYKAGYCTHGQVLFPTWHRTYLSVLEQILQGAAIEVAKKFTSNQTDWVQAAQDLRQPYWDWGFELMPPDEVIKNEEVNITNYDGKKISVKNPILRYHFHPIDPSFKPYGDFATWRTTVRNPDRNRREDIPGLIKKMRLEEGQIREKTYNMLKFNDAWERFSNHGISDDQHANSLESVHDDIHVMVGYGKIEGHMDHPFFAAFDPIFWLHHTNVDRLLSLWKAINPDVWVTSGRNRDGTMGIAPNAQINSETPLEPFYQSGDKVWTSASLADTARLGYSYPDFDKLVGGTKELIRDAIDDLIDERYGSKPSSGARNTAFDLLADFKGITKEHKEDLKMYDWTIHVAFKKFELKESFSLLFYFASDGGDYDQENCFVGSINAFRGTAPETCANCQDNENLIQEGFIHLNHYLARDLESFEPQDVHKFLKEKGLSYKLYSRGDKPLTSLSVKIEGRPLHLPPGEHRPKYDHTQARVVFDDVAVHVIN
The experiment is described as follows: Inhibition of mushroom tyrosinase using L-tyrosine as substrate after 20 mins by microplate reader.

A short description of experiment [2]: (§1) Antimelanogenic activity in mouse B16F10 cells assessed as inhibition of melanin production after 4 days. It counts as functional, cell-based. Conditions: B16-F10, 96 h; call rule not given here. Summed up:
(§2)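 MSH-activated B16 melanoma cells were treated in triplicate, with the medium changed daily. After 4 d the cells were lysed in 1 N NaOH, and relative melanin in the lysate was read at 400 nm. Compounds were screened at 10 ppm, and those giving >50% inhibition were retested at other concentrations to derive IC50. Viability was checked by crystal violet staining read at 590 nm.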

Experiment [3] deals with B16-F10. The experiment is described as §1. It counts as functional, cell-based. Summed up:
as §2

As for `COc1cc(O)c(C(=O)/C=C/c2ccc(O)c(O)c2)c(OC)c1`, the concentration for half-maximal inhibition (IC50) result was “Not Active” in experiment [1] and 31.6 µM in experiment [2].

With `COc1ccc(/C=C/C(=O)c2c(O)cc(OC)cc2OC)cc1` [FLAVOKAWAIN A], in experiment [1], the IC50 entry is “Not Active”.

Consider `COc1cccc(/C=C/C(=O)c2c(O)cc(OC)cc2OC)c1`, for which the half-maximal inhibitory concentration (IC50) result was “Not Active” in experiment [1] and 3.1 µM in experiment [2].

In the case of `O=c1cc(CO)occ1O` [KOJIC ACID], in experiment [2], the concentration for half-maximal inhibition (IC50) is > 500 µM.

Turning to `COc1cc(O)c(C(=O)/C=C/c2ccc(O)cc2O)c(OC)c1`, the IC50 entry is “Not Active” in experiment [1] and 3.4 µM in experiment [2].

In the case of `COc1cc(O)c(C(=O)/C=C/c2ccccc2OC)c(OC)c1`, the IC50 entry in experiment [1] is “Not Active”; in experiment [2] it was 3.8 µM.

In the case of `COc1cc(O)c(C(=O)/C=C/c2ccc(O)cc2)c(OC)c1` [FLAVOKAWAIN C], the IC50 result was “Not Active” in experiment [1] and 6.9 µM in experiment [2]. Besides, in experiment [3], the inhibition result is “Dose-dependent effect”.

Turning to `COc1cc(O)c(C(=O)/C=C/c2ccccc2C(C)C)c(OC)c1`, the concentration for half-maximal inhibition (IC50) result was “Not Active” in experiment [1] and 2.7 µM in experiment [2].

For the compound `CCc1ccccc1/C=C/C(=O)c1c(O)cc(OC)cc1OC`, the half-maximal inhibitory concentration (IC50) entry in experiment [1] was “Not Active”; in experiment [2], 2.5 µM.

Turning to `COc1cc(O)c(C(=O)/C=C/c2ccccc2O)c(OC)c1`, the IC50 entry was “Not Active” in experiment [1] and 2.3 µM in experiment [2].

As to `COc1cc(O)c(C(=O)/C=C/c2cccc(O)c2)c(OC)c1`, the IC50 entry in experiment [1] is “Not Active”; in experiment [2], 9.9 µM.

Turning to `COc1cc(O)c(C(=O)/C=C/c2c(C)cccc2C)c(OC)c1`, the IC50 entry in experiment [1] is “Not Active”; in experiment [2], 9.9 µM.

Turning to `COc1cc(O)c(C(=O)/C=C/c2ccccc2C)c(OC)c1`, the figures for the IC50 entry in experiment [1] and in experiment [2] were “Not Active” and 3 µM, respectively.

Regarding `COc1cc(O)c(C(=O)/C=C/c2ccccc2)c(OC)c1` [FLAVOKAWAIN B], the half-maximal inhibitory concentration (IC50) entry in experiment [1] was “Not Active”; in experiment [2] it was 7.7 µM. Besides, in experiment [3], the inhibition result was “Dose-dependent effect”.

For the compound `COc1ccc(/C=C/C(=O)c2c(O)cc(OC)cc2OC)c(OC)c1`, the half-inhibitory concentration (IC50) entry in experiment [1] is reported as “Not Active”.
